Results from different studies.
Each line is one published result; the experiments were not run side by side.
HTR7: 5-hydroxytryptamine receptor 7 (HTR7, Homo sapiens, UniProt P34969)
Integrin alpha-V/beta-6: Integrin alpha-V/beta-6 (Homo sapiens, UniProt P06756+P18564)
ERG11: Lanosterol 14-alpha demethylase (ERG11, Candida albicans, UniProt P10613)
ST14: Suppressor of tumorigenicity 14 protein (ST14, Homo sapiens, UniProt Q9Y5Y6)

SMILES	target	test	quantity	result
Cc1cc(O)c2c(=O)c3c(O)cc(O)c4c5c(O)cc(O)c6c(=O)c7c(O)cc(C)c8c1c2c(c34)c(c78)c65	Calreticulin (CALR, Homo sapiens, UniProt P27797)	binding, MST	Kd	3680 nM
COc1cc2c(cc1OC)CN(CCc1ccc(NC(=O)c3cccc4c(=O)c5cccc(OC)c5[nH]c34)cc1)CC2	HTR7	cell-free assay	Ki	235 nM
C[C@@H](O)[C@H](NC(=O)C(C)(C)NC(=O)[C@@H](N)CS)C(=O)N[C@@H](CCCNC(=N)N)C(=O)NCC(=O)N[C@@H](CC(=O)O)C(=O)N[C@@H](Cc1cccnc1)C(=O)N1CC(F)(F)C[C@H]1C(N)=O	Integrin alpha-V/beta-6	binding, BLI	Kd	54900 nM
O=S(=O)(c1ccc(OCC(O)CN2CCCC2)c(Cl)c1)c1ccc(OCC(O)CN2CCCC2)c(Cl)c1 (centres unmarked)	ERG11	enzyme activity, inhibitor, mass spectrometry	IC50	> 50000 nM
COCCC(=O)N[C@@H](CCC(N)=O)C(=O)N[C@@H](Cc1ccccc1)C(=O)N[C@@H](CCCNC(=N)N)C(=O)c1nc2ccccc2s1	ST14	cell-free assay	Ki	0.94 nM
CCCCC1CNC2CCc3ccc(OC)cc3C12 (racemic)	HTR7	ligand displacement, radioligand	Ki	586 nM
CC(C)(NC(=O)[C@@H](N)CS)C(=O)N[C@@H](CO)C(=O)N[C@@H](CCCNC(=N)N)C(=O)NCC(=O)N[C@@H](CC(=O)O)C(=O)N[C@@H](Cc1c(F)c(F)c(F)c(F)c1F)C(=O)N1CCC(F)(F)C[C@H]1C(N)=O	Integrin alpha-V/beta-6	binding, BLI	Kd	70400 nM
CS(=O)(=O)N[C@@H](CCC(N)=O)C(=O)N[C@@H](Cc1ccccc1)C(=O)N[C@@H](CCCNC(=N)N)C(=O)c1nccs1	ST14	cell-free assay	Ki	17 nM
CC1=CC(=O)[C@@H](O)[C@]2(C)[C@H]3[C@@H](O)[C@H](O)[C@@]4(C)OC[C@@]35[C@@H](C[C@@H]12)OC(=O)[C@H](O)[C@]54O	Serine/threonine-protein kinase pim-1 (PIM1, Homo sapiens, UniProt P11309)	binding, SPR	Kd	6570 nM
CCN1CCN(Cc2ccc(Nc3ncc(F)c(-c4cc(F)c5nc6n(c5c4)[C@H](C)CCC6)n3)nc2)CC1	Multidrug and toxin extrusion protein 1 (SLC47A1, Homo sapiens, UniProt Q96FL8)	enzyme activity, inhibitor	IC50	21.2 nM
OC(COc1ccc(-c2nnco2)cc1)CN1CCN(CC(O)COc2ccc(-c3nnco3)cc2)CC1 (centres unmarked)	ERG11	enzyme activity, inhibitor, mass spectrometry	IC50	> 50000 nM
